Data set [1] concerns Human immunodeficiency virus 1. The data set is described as follows: Antiviral activity against wild type HIV1 in presence of 10% FBS. In kind it is functional, organism-based.
Data set [2] concerns Human immunodeficiency virus 1. The data set is described as follows: Antiviral activity against HIV1 harboring G140S/Q148H double mutant in presence of 10% FBS. In kind it is functional, organism-based. The gist of the method: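 HIV-1 carrying G140S/Q148H double-mutant integrase; antiviral EC50 determined with 10% FBS in the medium.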
The nature of data set [3]: Clearance in Beagle dog at 1 mg/kg, iv. In kind it is ADME, organism-based, Canis lupus familiaris. The conditions noted are these: in vivo.
A short description of data set [4]: Oral bioavailability in cynomolgus monkey at 5 mg/kg. Format: ADME, organism-based, Macaca fascicularis. To be noted: in vivo. The gist of the method:
(§1)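 Cynomolgus monkeys dosed IV or PO with compound formulated as a PEG-400/ethanol (90:10) solution. Oral bioavailability was taken from the PO versus IV exposure.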

The nature of data set [5]: AUC in Sprague-Dawley rat at 5 mg/kg, po. In kind it is ADME, organism-based. On the set-up: dose 5 mg/kg. The conditions noted are these: in vivo.
A short description of data set [6]: Half life in Beagle dog at 1 mg/kg, iv. In kind it is ADME, organism-based, Canis lupus familiaris. To be noted: in vivo.
Data set [7] is described as follows: Clearance in Sprague-Dawley rat at 1 mg/kg, iv measured up to 4 hrs. In kind it is ADME, organism-based. To be noted: in vivo. The gist of the method:
(§2)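 Male Sprague-Dawley rats dosed IV with compound as a PEG-400/ethanol (90:10) solution. Plasma exposure was followed for 4 h, and Cmax, t1/2, clearance and Vss were derived from that profile.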

Data set [8] can be described thus: Half life in cynomolgus monkey at 1 mg/kg, iv. In kind it is ADME, organism-based, Macaca fascicularis. To be noted: in vivo. The gist of the method:
as §1

The target of data set [9] is Integrase (Human immunodeficiency virus 1, UniProt T1QYY3, G140S/Q148H). Description: Binding affinity to […] HIV1 integrase G140S/Q148H mutant.
Data set [10] in a line: Cmax in Sprague-Dawley rat at 1 mg/kg, iv measured up to 4 hrs. On the set-up: route intravenous, dose 1 mg/kg, time <=4. In kind it is ADME, organism-based. To be noted: in vivo. The method in brief:
as §2

Data set [11] can be described thus: Half life in Sprague-Dawley rat at 1 mg/kg, iv measured up to 4 hrs. In kind it is ADME, organism-based. The conditions noted are these: in vivo. The gist of the method: as §2
Data set [12] can be described thus: Volume of distribution at steady state in cynomolgus monkey at 1 mg/kg, iv. In kind it is ADME, organism-based, Macaca fascicularis. To be noted: in vivo, read-out: Vdss. The gist of the method:
as §1

Data set [13] can be described thus: AUC in Beagle dog at 5 mg/kg, po. To be noted: in vivo. Format: ADME, organism-based, Canis lupus familiaris. On the set-up: dose 5 mg/kg.
A short description of data set [14]: AUC in cynomolgus monkey at 5 mg/kg, po. To be noted: in vivo. Also noted: dose 5 mg/kg. Format: ADME, organism-based, Macaca fascicularis. The method in brief: as §1
A short description of data set [15]: Binding affinity to wild type HIV1 integrase. Also noted: species or system Human immunodeficiency virus 1.
A short description of data set [16]: Clearance in cynomolgus monkey at 1 mg/kg, iv. Format: ADME, organism-based, Macaca fascicularis. The conditions noted are these: in vivo. The gist of the method: as §1
A short description of data set [17]: Ratio of EC50 for Antiviral activity against HIV1 harboring G140S/Q148H double mutant in presence of 10% FBS to EC50 for antiviral activity against HIV1 harboring G140S/Q148H double mutant in presence of HSA. Format: functional, Human immunodeficiency virus 1.
Data set [18] has as its system Human immunodeficiency virus 1. Description: Antiviral activity against HIV1 harboring G140S/Q148H double mutant in presence of HSA. In kind it is functional, organism-based.
Data set [19] is described as follows: Volume of distribution at steady state in Beagle dog at 1 mg/kg, iv. In kind it is ADME, organism-based, Canis lupus familiaris. The conditions noted are these: in vivo, read-out: Vdss.
The nature of data set [20]: Oral bioavailability in Beagle dog at 5 mg/kg. In kind it is ADME, organism-based, Canis lupus familiaris. The conditions noted are these: in vivo.
The nature of data set [21]: Volume of distribution at steady state in Sprague-Dawley rat at 1 mg/kg, iv measured up to 4 hrs. In kind it is ADME, organism-based. To be noted: in vivo, read-out: Vdss. The gist of the method: as §2
Data set [22] is described as follows: Oral bioavailability in Sprague-Dawley rat at 5 mg/kg. In kind it is ADME, organism-based. The conditions noted are these: in vivo.
The test system of data set [23] is Human immunodeficiency virus 1. The data set is described as follows: Antiviral activity against HIV1 harboring Q148R mutant. In kind it is functional, organism-based.
A short description of data set [24]: Volume of distribution at steady state in Sprague-Dawley rat at 0.5 mg/kg, iv measured up to 4 hrs. Format: ADME, organism-based. The conditions noted are these: in vivo, read-out: Vdss. The method in brief: as §2
A short description of data set [25]: Cmax in Sprague-Dawley rat at 0.5 mg/kg, iv measured up to 4 hrs. Format: ADME, organism-based. Also noted: route intravenous, dose 0.5 mg/kg, time <=4. The conditions noted are these: in vivo. The gist of the method:
as §2

Data set [26] can be described thus: Half life in Sprague-Dawley rat at 0.5 mg/kg, iv measured up to 4 hrs. In kind it is ADME, organism-based. To be noted: in vivo. The gist of the method:
as §2

Data set [27] can be described thus: Clearance in Sprague-Dawley rat at 0.5 mg/kg, iv measured up to 4 hrs. Format: ADME, organism-based. To be noted: in vivo. The gist of the method:
as §2

Molecules are shown by their SMILES.

Usually EC50 stands for the concentration at which the effect is half-maximal. On to `CN(C)C(=O)C(=O)NC12CCC(CC1)Cn1c2nc(C(=O)NCc2ccc(F)cc2S(C)(=O)=O)c(O)c1=O`, for which the concentration giving a half-maximal response (EC50) is 11 nM in [1] and over 8000 nM in [2].
The matching figures for `CN(C)C(=O)C(=O)NC12CCC(CC1)Cn1c2nc(C(=O)NCc2ccc(F)c(C(F)(F)F)c2)c(O)c1=O`: 1.4 nM and 32 nM.
Usually clearance stands for a measure of how efficiently the substance is removed, as volume per time. As a reminder, the AUC is the area under the concentration-time curve, a measure of exposure. As usually defined, the half-life is the time needed for the level to fall by half in the phase considered. For orientation: Ki means a dissociation constant, usually derived from enzyme kinetics or from competition with a known ligand. By Cmax is commonly meant the highest concentration seen after dosing. As to `Cc1cc(CNC(=O)c2nc3n(c(=O)c2O)CC2CCC3(NC(=O)C(=O)N(C)C)CC2)ccc1F`, the results for the clearance in [3], in [7] and in data set [16] were 7 mL/min/kg, 12.6 mL/min/kg and 13.5 mL/min/kg, respectively. Also, the concentration giving a half-maximal response (EC50) was 0.7 nM in [1], 21 nM in [18] and 3 nM in data set [2]. The bioavailability in data set [4] is 23%; in [20] it was 83%; in data set [22] it was 103%. In addition, the AUC in data set [5] was found to be 14.7 µM·h; in data set [13] it was 20.8 µM·h; in data set [14] it was 2.89 µM·h. For the same compound, the half-life is 1.6 h in data set [6], 1.6 h in data set [8] and 12.3 h in [11]. For the same compound, the Ki in [9] is 8 nM; in data set [15] it was 2 nM. The same compound gave a Cmax in data set [10] of 5.3 µM. The Vd in [12] stood at 0.26 L/kg; in [19] it was 0.3 L/kg; in data set [21] it was 1.2 L/kg. Also, in data set [17], the “Ratio EC50” value came out at 7.
In the case of `CN(C)C(=O)NC12CCC(CC1)Cn1c2nc(C(=O)NCc2ccc(F)cc2)c(O)c1=O`, the concentration giving a half-maximal response (EC50) in [1] was found to be 14 nM; in data set [2] it was 361 nM.
As for `CN(C)C(=O)C(=O)NC12CCC(Cn3c1nc(C(=O)NCc1ccc(F)cc1)c(O)c3=O)C2` (stereo not drawn), the results for the EC50 in [1], in data set [23] and in data set [2] were 2 nM, 26 nM and 39 nM, respectively.
Take `CN(C)C(=O)CNC12CCC(CC1)Cn1c2nc(C(=O)NCc2ccc(F)cc2)c(O)c1=O`: the figures for the concentration for a half-maximal effect (EC50) in [1] and in [2] were 7 nM and over 8000 nM, respectively.
For the compound `CN(C)C(=O)C(=O)NC12CCC(CC1)n1c2nc(C(=O)NCc2ccc(F)cc2)c(O)c1=O`, the EC50 in data set [1] was 8 nM; in data set [2], over 8000 nM.
Take `CN(C)C(=O)C(=O)NC12CCC(CC1)Cn1c2nc(C(=O)NCc2ccc(F)c(Cl)c2)c(O)c1=O`: the EC50 was 0.8 nM in [1] and 6 nM in data set [2].
Taken in the same sequence, the figures for `CCOC(=O)C(=O)NC12CCC(CC1)Cn1c2nc(C(=O)NCc2ccc(F)cc2)c(O)c1=O` were 21 nM and over 8000 nM.
Taken in the same sequence, the figures for `Cc1cc(F)ccc1CNC(=O)c1nc2n(c(=O)c1O)CC1CCC2(NC(=O)C(=O)N(C)C)CC1` were 1.3 nM and 558 nM.
As to `CNC(=O)c1cc(F)ccc1CNC(=O)c1nc2n(c(=O)c1O)CC1CCC2(NC(=O)C(=O)N(C)C)CC1`, the concentration giving a half-maximal response (EC50) in data set [1] is 60 nM; in data set [2], over 8000 nM.
With `CN(C)C(=O)C(=O)NC12CCC(CC1)Cn1c2nc(C(=O)NCc2ccc(F)cc2Cl)c(O)c1=O`, the concentration giving a half-maximal response (EC50) came out at 1.3 nM in [1] and 1320 nM in data set [2].
With `CC(C)C(=O)C(=O)NC12CCC(CC1)Cn1c2nc(C(=O)NCc2ccc(F)cc2)c(O)c1=O`, the concentration for a half-maximal effect (EC50) in [1] was determined as 2 nM; in data set [2], 94 nM.
For `CN(C)C(=O)C(=O)NC12CCC(CC1)Cn1c2nc(C(=O)NCc2ccc(F)cc2C(F)(F)F)c(O)c1=O`, the EC50 in data set [1] is 8 nM; in [2], over 8000 nM.
In the case of `CN(C)C(=O)C(=O)NC12CCC(CC1)Cn1c2nc(C(=O)NCc2ccc(F)c(F)c2)c(O)c1=O`, the values for the concentration for a half-maximal effect (EC50) in data set [1] and in data set [2] were 0.7 nM and 17 nM, respectively.
Regarding `CN(C)C(=O)C(=O)NC12CCC(CC1)Cn1c2nc(C(=O)NCc2ccc(F)cc2)c(O)c1=O`, the results for the concentration giving a half-maximal response (EC50) in data set [1] and in data set [2] were 1 nM and 10 nM, respectively. Also, the Vd in data set [24] turned out to be 0.63 L/kg. In [25], this compound returned a Cmax of 1.93 µM. Moreover, the inhibition constant Ki in data set [9] worked out at 17 nM; in [15], 2 nM. Also, the half-life in data set [26] is 0.45 h. The same compound had a clearance in [27] of 30.5 mL/min/kg.
Consider `CN(C)C(=O)C(=O)NC12CCC(CC1)Cn1c2nc(C(=O)NCc2ccc(F)cc2F)c(O)c1=O`, for which the EC50 in data set [1] stood at 0.7 nM; in data set [2] it was 37 nM.
For `CN(C)CC(=O)NC12CCC(CC1)Cn1c2nc(C(=O)NCc2ccc(F)cc2)c(O)c1=O`, the EC50 in [1] is 20 nM; in data set [2], over 8000 nM.

Source of the values: ChEMBL document CHEMBL4725239, “Design, synthesis and SAR study of bridged tricyclic pyrimidinone carboxamides as HIV-1 integrase inhibitors” (Bioorg Med Chem, 2020).
